pIC50: −log10 of the molar value.
Columns and labels:
[1] = biological target: T1, Alpha-1A adrenergic receptor (Homo sapiens, UniProt P35348); assay: Antagonist activity at adrenergic alpha1A receptor (unknown origin) by firefly and renilla dual glo luciferase assay
T1 sequence (P35348 whole entry): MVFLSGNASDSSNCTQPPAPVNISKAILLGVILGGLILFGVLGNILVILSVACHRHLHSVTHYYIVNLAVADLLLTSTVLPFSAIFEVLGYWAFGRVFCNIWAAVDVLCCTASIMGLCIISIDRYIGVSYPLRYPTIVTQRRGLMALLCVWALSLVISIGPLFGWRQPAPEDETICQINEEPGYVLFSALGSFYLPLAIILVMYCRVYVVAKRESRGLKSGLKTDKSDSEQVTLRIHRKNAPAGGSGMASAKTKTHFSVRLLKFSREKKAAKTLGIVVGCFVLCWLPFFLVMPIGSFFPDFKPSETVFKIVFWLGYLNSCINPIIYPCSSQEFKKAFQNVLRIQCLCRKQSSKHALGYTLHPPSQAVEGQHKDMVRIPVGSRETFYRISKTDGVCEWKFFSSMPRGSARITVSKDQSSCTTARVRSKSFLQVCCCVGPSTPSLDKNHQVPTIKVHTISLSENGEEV
Outline: (§1)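 Firefly and Renilla luciferase activities (RLU) were read by luminometer with the Dual-Glo kit, following the manufacturer's protocol. IC50 values were derived from three independent experiments.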

[2] = species on record: Homo sapiens; assay: Selectivity ratio of IC50 for adrenergic alpha1B receptor (unknown origin) to IC50 for adrenergic alpha1D receptor (unknown origin)
[3] = biological target: T2, Alpha-1B adrenergic receptor (Homo sapiens, UniProt P35368); assay: Antagonist activity at adrenergic alpha1B receptor (unknown origin) by firefly and renilla dual glo luciferase assay; outline: as §1
T2 sequence (P35368 whole entry): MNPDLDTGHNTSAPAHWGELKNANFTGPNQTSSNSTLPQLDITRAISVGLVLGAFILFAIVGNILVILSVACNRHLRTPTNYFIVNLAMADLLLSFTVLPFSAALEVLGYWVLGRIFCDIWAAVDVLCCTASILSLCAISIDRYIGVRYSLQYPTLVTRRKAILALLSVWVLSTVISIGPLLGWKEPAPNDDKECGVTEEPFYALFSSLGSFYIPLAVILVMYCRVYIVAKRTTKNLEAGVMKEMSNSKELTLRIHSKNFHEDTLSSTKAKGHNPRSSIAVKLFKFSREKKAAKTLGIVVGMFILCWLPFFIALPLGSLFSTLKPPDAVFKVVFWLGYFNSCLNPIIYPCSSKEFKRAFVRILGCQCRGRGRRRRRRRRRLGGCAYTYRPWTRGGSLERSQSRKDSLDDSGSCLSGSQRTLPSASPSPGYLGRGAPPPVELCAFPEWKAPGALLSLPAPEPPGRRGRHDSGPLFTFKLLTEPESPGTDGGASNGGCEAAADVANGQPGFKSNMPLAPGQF

[4] = biological target: T3, Alpha-1D adrenergic receptor (Homo sapiens, UniProt P25100); assay: Antagonist activity at adrenergic alpha1D receptor (unknown origin) by firefly and renilla dual glo luciferase assay; outline: as §1
T3 sequence (P25100 whole entry): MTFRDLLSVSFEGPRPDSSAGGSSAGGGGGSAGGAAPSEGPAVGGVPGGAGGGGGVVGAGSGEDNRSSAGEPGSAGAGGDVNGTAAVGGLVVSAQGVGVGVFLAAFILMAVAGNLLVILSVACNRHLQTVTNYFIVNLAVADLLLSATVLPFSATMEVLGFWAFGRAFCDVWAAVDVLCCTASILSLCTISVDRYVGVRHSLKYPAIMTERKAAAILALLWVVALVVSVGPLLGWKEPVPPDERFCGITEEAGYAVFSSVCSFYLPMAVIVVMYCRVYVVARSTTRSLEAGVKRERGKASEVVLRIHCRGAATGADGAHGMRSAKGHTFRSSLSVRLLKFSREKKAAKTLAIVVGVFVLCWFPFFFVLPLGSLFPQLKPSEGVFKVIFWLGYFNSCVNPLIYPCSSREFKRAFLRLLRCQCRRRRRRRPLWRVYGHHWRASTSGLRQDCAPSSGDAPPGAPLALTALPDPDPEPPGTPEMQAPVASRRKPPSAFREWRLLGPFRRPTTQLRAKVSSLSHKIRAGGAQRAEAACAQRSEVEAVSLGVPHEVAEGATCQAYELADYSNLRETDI

[5] = species on record: Homo sapiens; assay: Selectivity ratio of IC50 for adrenergic alpha1B receptor (unknown origin) to IC50 for adrenergic alpha1A receptor (unknown origin)

Row | SMILES | pIC50 [1] | Ratio IC50 [2] | pIC50 [3] | pIC50 [4] | Ratio IC50 [5]
1 | N#Cc1ccc(N2CCN(CCc3ccc(CN4C(=O)c5ccccc5C4=O)cc3)CC2)cc1 | 7.05 | 12.1 | 6.11 | 7.20 | 8.6
2 | COc1ccccc1N1CCN(CCc2ccc(CN3C(=O)c4ccccc4C3=O)cc2)CC1 | 7.52 | 0.08 | 7.00 | 5.91 | 3.3
3 | CS(=O)(=O)c1ccccc1N1CCN(CCc2ccc(CN3C(=O)c4ccccc4C3=O)cc2)CC1 | 7.33 | 19.8 | 6.70 | 8.00 | 4.3
4 | O=C1c2ccccc2C(=O)N1Cc1ccc(CCN2CCN(c3ccc(C(F)(F)F)cc3)CC2)cc1 | 7.18 | 1.5 | 7.71 | 7.89 | 0.3
5 | O=C1c2ccccc2C(=O)N1Cc1ccc(CCN2CCN(c3ccccc3)CC2)cc1 | 6.82 | 0.5 | 6.06 | 5.75 | 5.8
6 | CCOc1ccccc1N1CCN(CCc2ccc(CN3C(=O)c4ccccc4C3=O)cc2)CC1 | 7.49 | 1.8 | 6.36 | 6.62 | 13.4
7 | O=C1c2ccccc2C(=O)N1Cc1ccc(CCN2CCN(c3ccc(F)cc3)CC2)cc1 | 6.64 | 5.6 | 6.16 | 6.91 | 3
8 | Cc1ccc(N2CCN(CCc3ccc(CN4C(=O)c5ccccc5C4=O)cc3)CC2)cc1 | 8.69 | 0.08 | 7.54 | 6.46 | 14.2
9 | O=C1c2ccccc2C(=O)N1Cc1ccc(CCN2CCN(c3ccccn3)CC2)cc1 | 7.30 | 1.1 | 7.90 | 7.95 | 0.3
10 | N#Cc1ccccc1N1CCN(CCc2ccc(CN3C(=O)c4ccccc4C3=O)cc2)CC1 | 7.44 | 10.8 | 6.74 | 7.78 | 5

Continued by rising pIC50 [1], values first:

Row | pIC50 [1] | Ratio IC50 [2] | pIC50 [3] | pIC50 [4] | Ratio IC50 [5] | SMILES
11 | 5.47 | 0.1 | 6.00 | 5.13 | 0.3 | O=C1c2ccccc2C(=O)N1Cc1ccc(CCN2CCN(c3ccc(Br)cc3)CC2)cc1
12 | 5.92 | 8.7 | 6.00 | 6.94 | 0.8 | O=C1c2ccccc2C(=O)N1Cc1ccc(CCN2CCN(Cc3ccccc3)CC2)cc1
13 | 6.05 | 0.2 | 6.39 | 5.73 | 0.5 | COc1ccc(N2CCN(CCc3ccc(CN4C(=O)c5ccccc5C4=O)cc3)CC2)cc1
14 | 6.26 | – | 6.20 | 7.26 | – | COc1ccccc1N1CCN(CC(O)COc2cccc3ccccc23)CC1 (stereo not drawn) [NAFTOPIDIL]
15 | 6.26 | 22.6 | 6.10 | 7.45 | 1.4 | O=C1c2ccccc2C(=O)N1Cc1ccc(CCN2CCN(c3ccc(Cl)cc3)CC2)cc1
16 | 6.42 | 1.5 | 6.60 | 6.79 | 0.7 | O=C1c2ccccc2C(=O)N1Cc1ccc(CCN2CCN(c3ccccc3C(F)(F)F)CC2)cc1
17 | 6.64 | 0.01 | 6.02 | 4.09 | 4.2 | Cc1ccccc1N1CCN(CCc2ccc(CN3C(=O)c4ccccc4C3=O)cc2)CC1
18 | 6.89 | 0.04 | 7.46 | 6.02 | 0.3 | N#Cc1ccc(N2CCN(CCc3ccc(CN4C(=O)c5ccccc5C4=O)cc3)CC2)c(F)c1
19 | 7.02 | 0.2 | 5.73 | 4.97 | 19.5 | O=C1c2ccccc2C(=O)N1Cc1ccc(CCN2CCN(c3ccccc3F)CC2)cc1
20 | 7.05 | 1.6 | 6.10 | 6.31 | 8.8 | O=C1c2ccccc2C(=O)N1Cc1ccc(CCN2CCN(c3ccc(F)cc3F)CC2)cc1
21 | 7.46 | 1 | 7.50 | 7.50 | 0.9 | Cc1ccc(Cl)cc1N1CCN(CCc2ccc(CN3C(=O)c4ccccc4C3=O)cc2)CC1
22 | 7.82 | 21.3 | 6.11 | 7.44 | 51.5 | O=C1c2ccccc2C(=O)N1Cc1ccc(CCN2CCN(c3ccccc3Cl)CC2)cc1
23 | 7.85 | 0.2 | 6.91 | 6.06 | 8.6 | CC(=O)c1ccc(N2CCN(CCc3ccc(CN4C(=O)c5ccccc5C4=O)cc3)CC2)cc1

Source: ChEMBL document CHEMBL3739328, “Synthesis, structure-activity relationship and biological evaluation of novel arylpiperzines as α1A/1D-AR subselective antagonists for BPH” (Bioorg Med Chem, 2015)
